Experimental data: ChEMBL document CHEMBL1133122, “Hypocholesterolemic and hypolipidemic activity of some novel morpholine derivatives with antioxidant activity” (J Med Chem, 2000)

Columns and labels:
Type in all cases: functional
Rattus norvegicus [1] = experiment: Percent decrease in Total Low density lipoproteins was determined after intraperitoneal uM/kg
Summary of the method: (§1)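 Hyperlipidemia induced in male Fischer-344 rats (230-280 g) by Triton WR 1339 in aqueous solution, 200 mg/kg ip. 1 h later the compound (28 or 56 µmol/kg, in saline) or saline alone was given ip; at 56 µmol/kg, dosing was twice in 24 h. After 24 h, aortic blood was drawn for plasma total cholesterol, LDL and triglycerides, expressed as % decrease. 4-6 rats per group; Student's t-test.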

Rattus norvegicus [2] = experiment: Percent decrease in Total cholesterol was determined after intraperitoneal uM/kg; summary of the method: as §1
Rattus norvegicus [3] = experiment: Percent decrease in Total Triglycerides was determined after intraperitoneal uM/kg; summary of the method: as §1
Rattus norvegicus [4] = experiment: Percent decrease in Total cholesterol was determined after intraperitoneal administration of a dose of 56 uM/kg; summary of the method: as §1
Rattus norvegicus [5] = experiment: Percent decrease in Total Low density lipoproteins was determined after intraperitoneal administration of a dose of 56 uM/kg; summary of the method: as §1
Rattus norvegicus [6] = experiment: Percent decrease in Total Triglycerides was determined after intraperitoneal administration of a dose of 56 uM/kg; summary of the method: as §1
Rattus norvegicus [7] = experiment: Percent decrease in Total Low density lipoproteins was determined after intraperitoneal uM/kg; Not significant; summary of the method: as §1
Rattus norvegicus [8] = experiment: Percent decrease in Total Low density lipoproteins was determined after intraperitoneal administration of a dose of 56 umol/kg; summary of the method: as §1

Row | SMILES | Decrease (Rattus norvegicus [1]) [%] | Decrease (Rattus norvegicus [2]) [%] | Decrease (Rattus norvegicus [3]) [%] | Decrease (Rattus norvegicus [4]) [%] | Decrease (Rattus norvegicus [5]) [%] | Decrease (Rattus norvegicus [6]) [%] | Decrease (Rattus norvegicus [7]) [%] | Decrease (Rattus norvegicus [8]) [%]
1 | OC1(c2ccc(-c3ccccc3)cc2)CN2CCCCC2CO1 (stereo unspecified) | 51 | 22 | 20 |  |  |  |  | 
2 | CC(C)(Sc1cc(C(C)(C)C)c(O)c(C(C)(C)C)c1)Sc1cc(C(C)(C)C)c(O)c(C(C)(C)C)c1 [PROBUCOL] |  |  |  | 18 | 18 | 11 |  | 
3 | CN1CC(O)(c2ccc(-c3ccccc3)cc2)OC2CCCCC21 (stereo unspecified) | 51 | 54 | 49 |  |  |  |  | 
4 | CCOC1(c2ccc(-c3ccccc3)cc2)CN(C)CCO1.Cl (stereo unspecified) |  |  |  | 30 | 22 | 39 |  | 
5 | CN1CCOC(O)(c2ccc(-c3ccccc3)cc2)C1.Cl (stereo unspecified) |  |  |  | 32 | 32 | 42 |  | 
6 | CCCOC1(c2ccc(-c3ccccc3)cc2)CN2CCCCC2CO1.Cl (stereo unspecified) |  | 36 | 34 |  |  |  | 17 | 
7 | CCCOC1(c2ccc(-c3ccccc3)cc2)CN(C)C2CCCCC2O1.Cl (stereo unspecified) |  | 50 | 41 |  |  |  |  | 28
